Measurements as given in ChEMBL document CHEMBL2034972, “Synthesis, biological evaluation, and structure-activity relationships of N-benzoyl-2-hydroxybenzamides as agents active against P. falciparum (K1 strain), Trypanosomes, and Leishmania” (J Med Chem, 2012).
Converted amounts (≈) assume the structure as drawn.

Legend:
[1] = Metabolic stability of the compound in human liver microsomes assessed as compound remaining after 60 mins in presence of NADPH; type: ADME, Microsome; details: read-out: Stability
[2] = Metabolic stability of the compound in human liver microsomes assessed as compound remaining after 60 mins; type: ADME, Microsome; details: read-out: Stability
[3] = biological target: Voltage-gated inwardly rectifying potassium channel KCNH2 (Homo sapiens, UniProt Q12809); assay: Inhibition of human Erg at 300 uM
CYP3A4 = CYP3A4 (Homo sapiens, UniProt P08684); assay: Inhibition of CYP3A4 at 10 uM; type: ADME
CYP2D6 = CYP2D6 (Homo sapiens, UniProt P10635); assay: Inhibition of CYP2D6 at 10 uM; type: ADME
CYP2C9 = CYP2C9 (Homo sapiens, UniProt P11712); assay: Inhibition of CYP2C9 at 10 uM; type: ADME
[4] = Aqueous solubility of the compound in phosphate based buffer at pH 4; type: physicochemical
[5] = Aqueous solubility of the compound in phosphate based buffer at pH 7.4; type: physicochemical
[6] = Plasma protein binding in human; type: ADME, cell-free; details: read-out: PPB (converted)
[7] = Intrinsic clearance in human liver microsomes assessed per mg of protein; type: ADME, Microsome; details: read-out: CLH
[8] = test system: Trypanosoma brucei rhodesiense; assay: Antitrypanosomal activity against trypomastigotes of Trypanosoma brucei rhodesiense […] after 72 hrs by alamar blue assay; type: functional, organism-based; details: STIB 900, L6, 72 h
Method in brief: (§1)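 In vitro screens of parasites and host cells: T. b. rhodesiense STIB900 trypomastigotes, T. cruzi Tulahuen C4 intracellular amastigotes, L. donovani MHOM-ET-67/L82 axenic amastigotes, P. falciparum K1 erythrocytic stage, and L6 rat skeletal myoblasts […] for toxicity. […] Values are means of two independent determinations.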

Trypanosoma cruzi = assay: Antitrypanosomal activity against intracellular amastigote stage of Trypanosoma cruzi Tulahuen C2C4 infected in rat L6 cells after 96 hrs by spectrophotometric analysis; type: functional, organism-based; details: Tulahuen C2C4, L6, 96 h
Method in brief: (§2)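 In vitro screens of parasites and host cells: T. b. rhodesiense STIB900 trypomastigotes, T. cruzi Tulahuen C4 intracellular amastigotes, L. donovani MHOM-ET-67/L82 axenic amastigotes, P. falciparum K1 erythrocytic stage, and L6 rat skeletal myoblasts […] for toxicity. Values are means of two independent determinations.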

Leishmania donovani = assay: Antileishmanial activity against axenic amastigote stage of Leishmania donovani […] after 72 hrs by alamar blue assay; type: functional, organism-based; details: MHOM/ET/67/L82, L6, 72 h; method in brief: as §2
Plasmodium falciparum = assay: Antimalarial activity against chloroquine and pyrimethamine-resistant Plasmodium falciparum […] assessed as [3H]-hypoxanthine incorporation after 48 hrs by liquid scintillation counting; type: functional, organism-based; method in brief: as §1
L6 = assay: Cytotoxicity against rat L6 cells after 72 hrs by alamar blue assay; type: cell-based; details: L6, 72 h; method in brief: as §1
[9] = Selectivity index, ratio of IC50 for rat L6 cells to IC50 for trypomastigotes of Trypanosoma brucei rhodesiense STIB 900; type: toxicity, cell-based; details: read-out: Ratio IC50
Method in brief: (§3)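 Selectivity index is calculated as the L6 myoblast IC50 divided by the IC50 against the respective parasite. Both IC50s are in µg/mL and are means of two independent determinations.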

[10] = Selectivity index, ratio of IC50 for rat L6 cells to IC50 for intracellular amastigote stage of Trypanosoma cruzi Tulahuen C2C4; type: toxicity, cell-based; details: read-out: Ratio IC50; method in brief: as §3
[11] = Selectivity index, ratio of IC50 for rat L6 cells to IC50 for axenic amastigote stage of Leishmania donovani MHOM/ET/67/L82; type: toxicity, cell-based; details: read-out: Ratio IC50; method in brief: as §3
[12] = Selectivity index, ratio of IC50 for rat L6 cells to IC50 for chloroquine and pyrimethamine-resistant Plasmodium falciparum K1; type: toxicity, cell-based; details: read-out: Ratio IC50; method in brief: as §3

Sequence of Voltage-gated inwardly rectifying potassium channel KCNH2 (Q12809 whole entry): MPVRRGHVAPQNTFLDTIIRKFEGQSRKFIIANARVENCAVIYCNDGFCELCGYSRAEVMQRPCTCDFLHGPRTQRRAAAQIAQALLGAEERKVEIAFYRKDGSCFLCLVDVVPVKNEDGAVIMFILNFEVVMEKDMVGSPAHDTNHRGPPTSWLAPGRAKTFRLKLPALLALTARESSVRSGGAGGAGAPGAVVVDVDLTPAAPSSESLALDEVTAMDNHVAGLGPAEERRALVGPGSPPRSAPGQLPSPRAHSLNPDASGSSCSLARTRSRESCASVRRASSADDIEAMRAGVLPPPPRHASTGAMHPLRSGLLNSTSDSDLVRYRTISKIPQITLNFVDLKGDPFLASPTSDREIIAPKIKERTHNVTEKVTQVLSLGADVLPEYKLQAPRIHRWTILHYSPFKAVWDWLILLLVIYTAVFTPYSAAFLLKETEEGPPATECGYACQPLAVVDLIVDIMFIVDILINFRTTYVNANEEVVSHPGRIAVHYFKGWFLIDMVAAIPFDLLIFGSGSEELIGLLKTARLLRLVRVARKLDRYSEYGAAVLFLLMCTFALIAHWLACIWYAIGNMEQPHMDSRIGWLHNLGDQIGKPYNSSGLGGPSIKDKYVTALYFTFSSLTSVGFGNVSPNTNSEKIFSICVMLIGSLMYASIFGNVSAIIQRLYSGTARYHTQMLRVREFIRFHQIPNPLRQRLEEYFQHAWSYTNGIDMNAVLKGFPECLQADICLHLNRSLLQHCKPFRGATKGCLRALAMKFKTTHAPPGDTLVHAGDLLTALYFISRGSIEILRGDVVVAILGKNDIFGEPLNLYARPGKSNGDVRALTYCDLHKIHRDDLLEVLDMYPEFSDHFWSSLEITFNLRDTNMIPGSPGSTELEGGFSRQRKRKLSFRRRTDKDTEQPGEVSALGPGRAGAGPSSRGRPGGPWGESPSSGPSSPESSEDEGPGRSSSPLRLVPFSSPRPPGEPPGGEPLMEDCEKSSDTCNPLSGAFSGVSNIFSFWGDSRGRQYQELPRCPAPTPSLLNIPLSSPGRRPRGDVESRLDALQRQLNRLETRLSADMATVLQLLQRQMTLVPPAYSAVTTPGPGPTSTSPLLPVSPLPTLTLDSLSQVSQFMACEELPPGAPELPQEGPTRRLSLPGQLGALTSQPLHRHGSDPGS
Sequence of CYP2C9 (P11712 whole entry): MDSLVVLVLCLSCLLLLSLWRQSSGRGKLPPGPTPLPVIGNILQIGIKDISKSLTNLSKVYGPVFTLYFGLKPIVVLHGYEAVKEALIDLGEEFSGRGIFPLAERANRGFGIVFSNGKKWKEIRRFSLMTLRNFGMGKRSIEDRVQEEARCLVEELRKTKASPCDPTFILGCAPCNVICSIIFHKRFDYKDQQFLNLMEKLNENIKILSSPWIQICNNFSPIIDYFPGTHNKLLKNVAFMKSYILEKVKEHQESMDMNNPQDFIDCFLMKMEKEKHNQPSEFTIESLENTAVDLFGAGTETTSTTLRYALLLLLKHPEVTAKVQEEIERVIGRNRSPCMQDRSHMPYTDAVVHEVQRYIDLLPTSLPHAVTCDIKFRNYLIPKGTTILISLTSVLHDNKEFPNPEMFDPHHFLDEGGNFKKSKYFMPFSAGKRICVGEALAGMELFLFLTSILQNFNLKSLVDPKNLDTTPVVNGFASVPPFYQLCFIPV
Sequence of CYP2D6 (P10635 whole entry): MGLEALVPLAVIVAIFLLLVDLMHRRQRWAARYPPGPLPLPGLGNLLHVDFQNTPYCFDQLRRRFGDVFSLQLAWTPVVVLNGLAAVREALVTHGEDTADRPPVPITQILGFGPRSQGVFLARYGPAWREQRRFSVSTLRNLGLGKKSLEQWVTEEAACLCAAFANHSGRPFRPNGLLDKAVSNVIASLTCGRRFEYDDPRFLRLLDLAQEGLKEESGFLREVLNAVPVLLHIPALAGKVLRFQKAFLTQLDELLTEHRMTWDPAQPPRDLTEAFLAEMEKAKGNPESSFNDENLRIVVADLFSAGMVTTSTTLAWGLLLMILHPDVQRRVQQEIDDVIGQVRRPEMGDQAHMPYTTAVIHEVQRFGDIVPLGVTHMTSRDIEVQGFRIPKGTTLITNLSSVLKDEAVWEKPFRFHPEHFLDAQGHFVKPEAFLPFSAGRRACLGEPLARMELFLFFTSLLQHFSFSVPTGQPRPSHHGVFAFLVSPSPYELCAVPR
Sequence of CYP3A4 (P08684 whole entry): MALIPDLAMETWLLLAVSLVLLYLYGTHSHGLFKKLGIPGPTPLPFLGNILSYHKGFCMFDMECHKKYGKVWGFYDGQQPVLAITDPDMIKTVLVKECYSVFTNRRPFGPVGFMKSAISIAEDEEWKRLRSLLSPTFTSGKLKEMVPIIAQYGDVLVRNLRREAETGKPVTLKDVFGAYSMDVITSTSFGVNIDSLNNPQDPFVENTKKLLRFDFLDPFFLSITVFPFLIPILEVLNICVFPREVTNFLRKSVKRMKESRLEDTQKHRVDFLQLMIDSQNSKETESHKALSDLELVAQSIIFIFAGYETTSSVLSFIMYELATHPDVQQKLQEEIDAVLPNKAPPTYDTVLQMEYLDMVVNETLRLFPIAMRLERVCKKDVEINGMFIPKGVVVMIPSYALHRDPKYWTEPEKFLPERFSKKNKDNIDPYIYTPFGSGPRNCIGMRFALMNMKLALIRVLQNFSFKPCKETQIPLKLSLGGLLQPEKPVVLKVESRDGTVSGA

In the case of `CCc1ccc(C(=O)NC(=O)c2ccccc2O)cc1`, the remaining at 1 h [1] is reported as 0.5%, the remaining at 1 h [2] is reported as 53% and the “inhibition (INH)” value [3] is reported as “Not Active”. The inhibition at 10 µM (CYP3A4) was 71%, the inhibition at 10 µM (CYP2D6) was 71% and the inhibition at 10 µM (CYP2C9) was 71%. For the same molecule, the solubility [4] was 2.76 µM (≈ 0.743 µg/mL), the solubility [5] was 50.8 µM (≈ 13.7 µg/mL) and the fraction unbound [6] was 0.001. For the same molecule, the microsomal CLint [7] was 282 µL/min/mg, the IC50 [8] was 81 µg/mL (≈ 301 µM) and the IC50 (Trypanosoma cruzi) was 4.8 µg/mL (≈ 17.8 µM). For the same molecule, the IC50 (Leishmania donovani) was 7.4 µg/mL (≈ 27.5 µM), the IC50 (Plasmodium falciparum) was 5.6 µg/mL (≈ 20.8 µM) and the IC50 (L6) was 70 µg/mL (≈ 260 µM).

`OC(Cn1cncn1)(Cn1cncn1)c1ccc(F)cc1F` [FLUCONAZOLE] showed a fraction unbound [6] of 0.763.

Work on `COc1ccc2cc(C(=O)NC(=O)c3ccccc3O)ccc2c1` yielded an IC50 [8] of 42 µg/mL (≈ 131 µM), an IC50 (Trypanosoma cruzi) of 5.1 µg/mL (≈ 15.9 µM) and an IC50 (Leishmania donovani) of 1.4 µg/mL (≈ 4.36 µM). For the same molecule, the IC50 (Plasmodium falciparum) was 0.98 µg/mL (≈ 3.05 µM), the IC50 (L6) was 56 µg/mL (≈ 174 µM) and the selectivity ratio [9] was 1.3. The selectivity ratio [10] was 11, the selectivity ratio [11] was 40 and the selectivity ratio [12] was 57.

`O=C(NC(=O)c1ccccc1O)c1ccc(OCc2ccccc2)cc1` showed an IC50 [8] of 62 µg/mL (≈ 178 µM), an IC50 (Trypanosoma cruzi) of 4.4 µg/mL (≈ 12.7 µM) and an IC50 (Leishmania donovani) of 1.5 µg/mL (≈ 4.32 µM). For the same molecule, the IC50 (Plasmodium falciparum) was 4.1 µg/mL (≈ 11.8 µM), the IC50 (L6) was 64 µg/mL (≈ 184 µM) and the selectivity ratio [9] was 1. It also gave a selectivity ratio [10] of 15, a selectivity ratio [11] of 42 and a selectivity ratio [12] of 16.

Molecule `CCOc1ccc(C(=O)NC(=O)c2ccccc2O)cc1` has an IC50 [8] of 60 µg/mL (≈ 210 µM), an IC50 (Trypanosoma cruzi) of 4.1 µg/mL (≈ 14.4 µM) and an IC50 (Leishmania donovani) of 0.45 µg/mL (≈ 1.58 µM). For the same molecule, the IC50 (Plasmodium falciparum) was 1 µg/mL (≈ 3.51 µM), the IC50 (L6) was 17 µg/mL (≈ 59.6 µM) and the selectivity ratio [9] was 0.28. The selectivity ratio [10] was 4.1, the selectivity ratio [11] was 37 and the selectivity ratio [12] was 17.

For `O=C(NC(=O)c1ccccc1O)c1ccc2c(c1)OCO2`, the IC50 [8] was > 50 µg/mL, the IC50 (Trypanosoma cruzi) was 27 µg/mL (≈ 94.7 µM) and the IC50 (Leishmania donovani) was > 50 µg/mL. The IC50 (Plasmodium falciparum) was 4.2 µg/mL (≈ 14.7 µM), the IC50 (L6) was 24 µg/mL (≈ 84.1 µM) and the selectivity ratio [9] was < 0.47. The selectivity ratio [10] was 0.86, the selectivity ratio [11] was < 0.47 and the selectivity ratio [12] was 5.6.

With `O=C(NC(=O)c1ccccc1O)c1ccc([N+](=O)[O-])cc1` the IC50 [8] was > 100 µg/mL, the IC50 (Trypanosoma cruzi) was 56 µg/mL (≈ 196 µM) and the IC50 (Leishmania donovani) was 11 µg/mL (≈ 38.4 µM). The IC50 (Plasmodium falciparum) was 22 µg/mL (≈ 76.9 µM), the IC50 (L6) was 53 µg/mL (≈ 185 µM) and the selectivity ratio [9] was < 0.53. The selectivity ratio [10] was 0.94, the selectivity ratio [11] was 4.9 and the selectivity ratio [12] was 2.4.

Molecule `O=C(NC(=O)c1ccccc1O)c1ccc(F)cc1` has an IC50 [8] of 64 µg/mL (≈ 247 µM), an IC50 (Trypanosoma cruzi) of 51 µg/mL (≈ 197 µM) and an IC50 (Leishmania donovani) of 1.6 µg/mL (≈ 6.17 µM). The IC50 (Plasmodium falciparum) was 1.5 µg/mL (≈ 5.79 µM), the IC50 (L6) was 38 µg/mL (≈ 147 µM) and the selectivity ratio [9] was 0.6. It also gave a selectivity ratio [10] of 0.75, a selectivity ratio [11] of 23 and a selectivity ratio [12] of 25.

Molecule `O=C(NC(=O)c1ccccc1O)c1cccc(CCl)c1` has an IC50 [8] of 20 µg/mL (≈ 69 µM), an IC50 (Trypanosoma cruzi) of 17 µg/mL (≈ 58.7 µM) and an IC50 (Leishmania donovani) of 0.16 µg/mL (≈ 0.552 µM). For the same molecule, the IC50 (Plasmodium falciparum) was 4.4 µg/mL (≈ 15.2 µM), the IC50 (L6) was 1.8 µg/mL (≈ 6.21 µM) and the selectivity ratio [9] was 0.087. For the same molecule, the selectivity ratio [10] was 0.1, the selectivity ratio [11] was 11 and the selectivity ratio [12] was 0.4.

In the case of `COC(=O)c1ccc(C(=O)NC(=O)c2ccccc2O)cc1`, the IC50 [8] is reported as > 50 µg/mL, the IC50 (Trypanosoma cruzi) is reported as 20 µg/mL (≈ 66.8 µM) and the IC50 (Leishmania donovani) is reported as > 50 µg/mL. The IC50 (Plasmodium falciparum) was 2.9 µg/mL (≈ 9.69 µM), the IC50 (L6) was 42 µg/mL (≈ 140 µM) and the selectivity ratio [9] was < 0.83. For the same molecule, the selectivity ratio [10] was 2.1, the selectivity ratio [11] was < 0.83 and the selectivity ratio [12] was 14.
